The text below walks through data of ChEMBL document CHEMBL3259668, “Synthesis of N-benzenesulfonamide-1H-pyrazoles bearing arylsulfonyl moiety: novel celecoxib analogs as potent anti-inflammatory agents” (Eur J Med Chem, 2014).

A short description of data set [1]: Toxicity in ip dosed mouse assessed as behavioral changes and death during observation up to 72 hrs. In kind it is organism-based. As to conditions: in vivo. The method in brief:
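Male mice in groups, given test compounds intraperitoneally at various doses. Watched continuously for up to 6 h, then kept under observation for 72 h, recording all behavioural changes and deaths. Percentage of deaths at each dose was converted to probits to calculate LD50 (mM/kg).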

In data set [2] the target is T1, Prostaglandin G/H synthase 1 (Ovis aries) (UniProt P05979).
T1 sequence (whole entry): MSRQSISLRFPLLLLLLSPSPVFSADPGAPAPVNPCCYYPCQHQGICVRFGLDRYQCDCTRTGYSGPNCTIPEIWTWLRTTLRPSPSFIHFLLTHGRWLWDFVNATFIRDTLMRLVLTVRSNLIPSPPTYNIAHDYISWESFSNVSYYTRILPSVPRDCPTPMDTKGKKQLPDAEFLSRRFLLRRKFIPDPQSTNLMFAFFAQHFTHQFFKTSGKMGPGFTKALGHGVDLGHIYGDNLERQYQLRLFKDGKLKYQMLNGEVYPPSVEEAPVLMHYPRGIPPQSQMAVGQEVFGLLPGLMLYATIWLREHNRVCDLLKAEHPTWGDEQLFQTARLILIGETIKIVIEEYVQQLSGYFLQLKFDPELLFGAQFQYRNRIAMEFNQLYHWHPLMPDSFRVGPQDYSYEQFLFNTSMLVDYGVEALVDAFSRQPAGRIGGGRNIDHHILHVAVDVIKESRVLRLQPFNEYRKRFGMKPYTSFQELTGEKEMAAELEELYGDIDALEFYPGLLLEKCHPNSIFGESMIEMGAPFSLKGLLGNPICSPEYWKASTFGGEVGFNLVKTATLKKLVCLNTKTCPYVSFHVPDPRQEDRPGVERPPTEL
The experiment in a line: Inhibition of ovine COX1 at 5 uM.

For the next data set, the species on record is Ovis aries. The experiment in a line: Selectivity index, ratio of ovine COX2 to ovine COX1.
In data set [3] the test system is Mus musculus. The experiment in a line: Analgesic activity in ip dosed albino Swiss mouse after 1 hr by hot plate test. In kind it is functional. In a few lines: (§1)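 Mice given a single intraperitoneal dose of test compound (5-200 mg/kg). Reaction time on the hot plate was measured before treatment as the control and again at 15, 30, 60 and 120 min after injection, with a 60 s cut-off. Each animal served as its own control.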
For orientation: Thermal pain tests record how soon the animal reacts.

Data set [4] deals with Rattus norvegicus. Kind of data set: Gastrointestinal toxicity in albino rat assessed as ulcer index at 100 umol/kg, po qd for 3 days measured 6 hrs after last dose. As to conditions: in vivo, 100 µmol/kg.
In data set [5] the test system is Rattus norvegicus. Kind of data set: Antiinflammatory activity in ip dosed Sprague-Dawley rat assessed as inhibition of carrageenan-induced foot paw edema after 1 hr by plethysmometer analysis. In kind it is functional. The conditions noted are these: Sprauge-Dawley. The method in brief: (§2)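 Rats fasted at least 16 h with free access to water. Compounds were given as a suspension in 0.5% methyl cellulose, with a vehicle-only negative control group. Paw volume was measured by water displacement on a plethysmometer before and after treatment. Inhibition (%) = (1 − D/C) × 100, where D and C are the paw-volume changes in treated and control groups.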
On the technique in general: The carrageenan paw model is a standard test of acute inflammation.

Data set [6] deals with Mus musculus. The experiment in a line: Analgesic activity in ip dosed albino Swiss mouse after 2 hrs by hot plate test. The format is functional. The method in brief: as §1
The subject of data set [7] is Mus musculus. The experiment in a line: Analgesic activity in ip dosed albino Swiss mouse after 0.5 hrs by hot plate test. In kind it is functional. In a few lines: as §1
Data set [8] deals with Rattus norvegicus. The experiment in a line: Antiinflammatory activity in ip dosed Sprague-Dawley rat assessed as inhibition of carrageenan-induced foot paw edema after 2 hrs by plethysmometer analysis. The format is functional. As to conditions: Sprauge-Dawley. The method in brief:
as §2

For data set [9], the system named is Rattus norvegicus. The experiment in a line: Antiinflammatory activity in ip dosed Sprague-Dawley rat assessed as inhibition of carrageenan-induced foot paw edema after 3 hrs by plethysmometer analysis. In kind it is functional. As to conditions: Sprauge-Dawley. The method in brief: as §2

As to `CC(=O)c1nn(-c2ccc(S(N)(=O)=O)cc2)c(-c2ccc(Br)cc2)c1S(=O)(=O)c1ccccc1`, the median lethal dose (LD50) at 72 h in data set [1] came to 7100 µmol/kg. This molecule also registered an inhibition in data set [2] of 34%. The Selectivity Index in the data set listed under Ovis aries worked out at 0.79. For the same molecule, the ED50 with Mus musculus [3] was 81 µM/kg; in the data set with Rattus norvegicus [5] it was 87 µM/kg; with Mus musculus [6] it was 80 µM/kg; in the data set on Mus musculus [7] it was 57 µM/kg; with Rattus norvegicus [8] it was 64 µM/kg; in the data set on Rattus norvegicus [9], 68 µM/kg. In addition, in the data set with Rattus norvegicus [4], the UI is recorded as 2.86.

With `O=S(=O)(C/C(=N/Nc1ccccc1)c1ccccc1)c1ccccc1`, the median lethal dose (LD50) at 72 h in [1] was determined as 14600 µmol/kg. The ED50 in the data set with Mus musculus [3] was 319 µM/kg; in the data set with Rattus norvegicus [5] it was 270 µM/kg; in the data set on Mus musculus [6], 345 µM/kg; with Mus musculus [7], 285 µM/kg; in the data set with Rattus norvegicus [8], 248 µM/kg; with Rattus norvegicus [9] it was 256 µM/kg.

On to `O=C(CS(=O)(=O)c1ccccc1)c1ccc(Br)cc1`, for which the median lethal dose (LD50) at 72 h in data set [1] worked out at 12400 µmol/kg. Besides, the ED50 came to 318 µM/kg in the data set on Mus musculus [3]; 550 µM/kg with Rattus norvegicus [5]; 318 µM/kg in the data set on Mus musculus [6]; 218 µM/kg in the data set on Mus musculus [7]; 350 µM/kg in the data set on Rattus norvegicus [8]; 327 µM/kg with Rattus norvegicus [9].

`Cc1ccc(S(=O)(=O)CC(=O)c2ccc(Br)cc2)cc1`: the 50% lethal dose (LD50) at 72 h in [1] was determined as 12700 µmol/kg. In addition, the ED50 was determined as 69 µM/kg in the data set on Mus musculus [3]; 213 µM/kg in the data set with Rattus norvegicus [5]; 66 µM/kg in the data set with Mus musculus [6]; 73 µM/kg in the data set on Mus musculus [7]; 213 µM/kg with Rattus norvegicus [8]; 200 µM/kg with Rattus norvegicus [9].

Consider `Cc1ccc(/C(CS(=O)(=O)c2ccccc2)=N\O)cc1`, for which, in data set [1], the 50% lethal dose (LD50) at 72 h worked out at 9000 µmol/kg. For the same molecule, the ED50 came out at 203 µM/kg in the data set with Mus musculus [3]; 271 µM/kg in the data set on Rattus norvegicus [5]; 200 µM/kg in the data set with Mus musculus [6]; 212 µM/kg with Mus musculus [7]; 238 µM/kg with Rattus norvegicus [8]; 237 µM/kg in the data set with Rattus norvegicus [9].

Consider `CC(=O)c1nn(-c2ccc(S(N)(=O)=O)cc2)c(-c2ccc(Br)cc2)c1S(=O)(=O)c1ccc(C)cc1`, for which the median lethal dose (LD50) at 72 h in data set [1] was 7100 µmol/kg. Moreover, the inhibition in data set [2] was found to be 3%. For the same molecule, the Selectivity Index in the data set listed under Ovis aries turned out to be 13. Moreover, the ED50 in the data set on Mus musculus [3] was found to be 195 µM/kg; with Rattus norvegicus [5], 75 µM/kg; in the data set on Mus musculus [6], 204 µM/kg; in the data set with Mus musculus [7], 69 µM/kg; with Rattus norvegicus [8], 54 µM/kg; in the data set on Rattus norvegicus [9] it was 51 µM/kg. Also, in the data set with Rattus norvegicus [4], the UI is recorded as 0.98.

As for `Cc1ccc(/C(CS(=O)(=O)c2ccccc2)=N\Nc2ccccc2)cc1`, in data set [1], the LD50 at 72 h stood at 11500 µmol/kg. Besides, the ED50 was determined as 260 µM/kg with Mus musculus [3]; 280 µM/kg in the data set on Rattus norvegicus [5]; 288 µM/kg with Mus musculus [6]; 220 µM/kg with Mus musculus [7]; 181 µM/kg in the data set on Rattus norvegicus [8]; 169 µM/kg in the data set on Rattus norvegicus [9].

Turning to `CC(=O)c1nn(-c2ccc(S(N)(=O)=O)cc2)c(-c2ccccc2)c1S(=O)(=O)c1ccccc1`, the LD50 at 72 h in data set [1] came to 10100 µmol/kg. Also, the ED50 in the data set with Mus musculus [3] amounted to 261 µM/kg; in the data set with Rattus norvegicus [5], 363 µM/kg; with Mus musculus [6] it was 261 µM/kg; in the data set on Mus musculus [7], 311 µM/kg; in the data set on Rattus norvegicus [8], 376 µM/kg; in the data set on Rattus norvegicus [9], 372 µM/kg.

For `CC(=O)c1nn(-c2ccc(S(N)(=O)=O)cc2)c(-c2ccc(C)cc2)c1S(=O)(=O)c1ccccc1`, the LD50 at 72 h in data set [1] turned out to be 10100 µmol/kg. The same molecule returned an inhibition in data set [2] of 18%. In addition, the Selectivity Index in the data set filed under Ovis aries was 1.83. In addition, the ED50 in the data set with Mus musculus [3] is 147 µM/kg; with Rattus norvegicus [5], 112 µM/kg; in the data set on Mus musculus [6], 147 µM/kg; in the data set with Mus musculus [7] it was 50 µM/kg; with Rattus norvegicus [8], 102 µM/kg; in the data set on Rattus norvegicus [9], 95 µM/kg. Besides, the UI with Rattus norvegicus [4] is listed as 2.25.

For `Cc1ccc(C(=O)CS(=O)(=O)c2ccccc2)cc1`, the median lethal dose (LD50) at 72 h in data set [1] was 14300 µmol/kg. Also, the ED50 turned out to be 408 µM/kg with Mus musculus [3]; 145 µM/kg in the data set on Rattus norvegicus [5]; 434 µM/kg in the data set on Mus musculus [6]; 168 µM/kg in the data set with Mus musculus [7]; 137 µM/kg in the data set with Rattus norvegicus [8]; 133 µM/kg in the data set on Rattus norvegicus [9].

Consider `Cc1ccc(-c2cc(C(F)(F)F)nn2-c2ccc(S(N)(=O)=O)cc2)cc1` [CELECOXIB], for which, in data set [1], the median lethal dose (LD50) at 72 h came out at 9800 µmol/kg. For the same molecule, the ED50 was 72 µM/kg in the data set on Mus musculus [3]; 89 µM/kg in the data set with Rattus norvegicus [5]; 70 µM/kg with Mus musculus [6]; 156 µM/kg with Mus musculus [7]; 89 µM/kg in the data set on Rattus norvegicus [8]; 86 µM/kg in the data set on Rattus norvegicus [9]. Also, the UI in the data set with Rattus norvegicus [4] amounted to 0.92.

With `O=C(CS(=O)(=O)c1ccccc1)c1ccccc1`, the LD50 at 72 h in data set [1] was 19700 µmol/kg. The ED50 in the data set on Mus musculus [3] is 158 µM/kg; in the data set with Rattus norvegicus [5] it was 238 µM/kg; with Mus musculus [6], 145 µM/kg; in the data set on Mus musculus [7], 250 µM/kg; with Rattus norvegicus [8], 232 µM/kg; with Rattus norvegicus [9], 242 µM/kg.

For the molecule `O=S(=O)(C/C(=N/O)c1ccccc1)c1ccccc1`, in [1], the LD50 at 72 h is 17400 µmol/kg. The ED50 in the data set with Mus musculus [3] was 265 µM/kg; in the data set with Rattus norvegicus [5], 285 µM/kg; in the data set on Mus musculus [6] it was 244 µM/kg; in the data set with Mus musculus [7] it was 320 µM/kg; with Rattus norvegicus [8] it was 245 µM/kg; with Rattus norvegicus [9], 256 µM/kg.

As a reminder, the LD50 is the dose expected to kill half of the subjects tested. Usually inhibition stands for the drop in the measured response relative to a control, in per cent.
